Measurements as given in ChEMBL document CHEMBL5325420, “Discovery of a spirocyclic 3-bromo-4,5-dihydroisoxazole covalent inhibitor of hGAPDH with antiproliferative activity against pancreatic cancer cells” (Eur J Med Chem, 2023).
Active and inactive are the calls of the source. The rule behind the calls is not given here.

What was measured:
[1] = biological target: Glyceraldehyde-3-phosphate dehydrogenase (Homo sapiens) (UniProt P04406); assay: Covalent inhibition of human recombinant his tagged GAPDH expressed in Escherichia coli at 100 uM measured after 3 hrs by spectrophotometric analysis relative to control
Method in brief: (§1)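 His-tagged hGAPDH from E. coli, 2 μM, preincubated at 25 °C with 10, 50 or 100 μM inhibitor for 30 min or 3 h in 10 mM TEA, 5 mM EDTA, 10 mM arsenate, pH 7.6. Residual activity of aliquots (enzyme 30–50 nM) measured with 1.5 mM NAD+, 100 μM DL-GAP, NADH at 340 nm, 25 °C. Relative to untreated enzyme; independent duplicates, mean ± SD.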

[2] = biological target: Glyceraldehyde-3-phosphate dehydrogenase (Homo sapiens) (UniProt P04406); assay: Covalent inhibition of human recombinant his tagged GAPDH expressed in Escherichia coli assessed as residual activity at 100 uM measured after 3 hrs by spectrophotometric analysis; method in brief: as §1
PaCa-3 = assay: Antiproliferative activity against human PaCa-3 cells assessed as reduction in cell growth at 1 to 100 uM incubated for 48 hrs by crystal violet staining based analysis; format: functional; conditions: dose 1-100 µM
Method in brief: (§2)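 PDAC lines and normal fibroblasts in DMEM-Glutamax, 10% FBS, 50 μg/ml gentamicin, 37 °C, 5% CO2. Seeded 5×10^3 cells/well for PDAC lines and 8×10^3 cells/well for fibroblasts. After 24 h, treated 48 h with 1–100 μM from 100 mM DMSO stocks. Crystal Violet read at A595, normalized to untreated cells. Mean ± SD (n = 4).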

[3] = biological target: Glyceraldehyde-3-phosphate dehydrogenase (Homo sapiens) (UniProt P04406); assay: Inhibition of human recombinant his tagged GAPDH expressed in Escherichia coli at 10 uM incubated for 48 hrs relative to control
Method in brief: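 Recombinant hGAPDH, 2 μM, with 10 μM inhibitor for 48 h at 37 °C in TEA/EDTA buffer, pH 7.6. Residual activity measured by the arsenate/NAD+/GAP assay, NADH at 340 nm, 25 °C. Expressed versus untreated enzyme; independent duplicates, mean ± SD.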

MIA PaCa-2 [4] = assay: Antiproliferative activity against human MIA PaCa-2 cells assessed as reduction in cell growth at 1 to 100 uM incubated for 48 hrs by crystal violet staining based analysis; format: functional; conditions: dose 1-100 µM; method in brief: as §2
PaCa-44 [5] = assay: Antiproliferative activity against human PaCa-44 cells assessed as reduction in cell growth at 1 to 100 uM incubated for 48 hrs by crystal violet staining based analysis; format: functional; conditions: dose 1-100 µM; method in brief: as §2
[6] = Antiproliferative activity in human PaCa-44 cells measured after 48 hrs by Crystal violet staining based analysis; format: functional, cell-based; conditions: PaCa-44, 48 h
Method in brief: (§3)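 IC50 from Crystal Violet growth curves. Cells in DMEM-Glutamax with 10% FBS, seeded, then exposed after 24 h to 1–100 μM for 48 h. A595 normalized to untreated cells. Three independent experiments.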

[7] = biological target: Glyceraldehyde-3-phosphate dehydrogenase (Homo sapiens) (UniProt P04406); assay: Binding affinity to human recombinant his tagged GAPDH expressed in Escherichia coli assessed elimination of racker band measured within 1 min by spectrophotometric analysis
Method in brief: (§4)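 Racker band loss. 100 μM His-tagged hGAPDH (expressed in E. coli) with 200 μM inhibitor in 10 mM TEA, 5 mM EDTA, 10 mM KH2PO4, pH 7.6. Absorbance at 340 nm followed until reaction completion; traces fitted to a kinetic equation.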

[8] = biological target: Glyceraldehyde-3-phosphate dehydrogenase (Homo sapiens) (UniProt P04406); assay: Covalent inhibition of human recombinant his tagged GAPDH expressed in Escherichia coli at 50 uM measured after 30 mins by spectrophotometric analysis relative to control; method in brief: as §1
PANC-1 [9] = assay: Antiproliferative activity in human PANC-1 cells habouring p53 mutant/R273H assessed as decrease in cell growth at 10 uM measured after 48 hrs by Crystal violet staining based analysis; format: functional
Method in brief: (§5)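 PaCa-3 (wt p53) and mutant-p53 PDAC lines exposed 48 h to 5 or 10 μM. Growth by Crystal Violet staining, each line normalized to its own untreated control. Mean ± SD, n = 4.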

[10] = biological target: Glyceraldehyde-3-phosphate dehydrogenase (Homo sapiens) (UniProt P04406); assay: Inhibition of recombinant his tagged-GAPDH in human PANC-1 cells expressed in Escherichia coli at 100 uM relative to control
[11] = biological target: Glyceraldehyde-3-phosphate dehydrogenase (Homo sapiens) (UniProt P04406); assay: Binding affinity to human recombinant his tagged GAPDH expressed in Escherichia coli assessed as pseudo first order reaction at 2 mM at pH 7 in presence of beta mercaptoethanol measured for 1 hr by HPLC method
PANC-1 [12] = assay: Antiproliferative activity in human PANC-1 cells measured after 48 hrs by Crystal violet staining based analysis; format: functional, cell-based; conditions: PANC-1, 48 h; method in brief: as §3
Fibroblast = assay: Antiproliferative activity against human Fibroblast assessed as reduction in cell growth at high concentration incubated for 48 hrs by crystal violet staining based analysis relative to control; format: functional; parameters: scale not given: the % may be the effect or the level left; method in brief: as §2
[13] = biological target: Glyceraldehyde-3-phosphate dehydrogenase (Homo sapiens) (UniProt P04406); assay: Inhibition of recombinant his tagged-GAPDH in human PaCa-3 cells expressed in Escherichia coli at 100 uM relative to control
[14] = Antiproliferative activity in human PaCa-3 cells habouring wild type p53 assessed as decrease in cell growth at 5 uM measured after 48 hrs by Crystal violet staining based analysis relative to control; format: functional; parameters: scale not given: the % may be the effect or the level left; method in brief: as §5
[15] = biological target: Glyceraldehyde-3-phosphate dehydrogenase (Homo sapiens) (UniProt P04406); assay: Inhibition of recombinant his tagged-GAPDH in human PaCa-44 cells expressed in Escherichia coli at 100 uM relative to control
MIA PaCa-2 [16] = assay: Antiproliferative activity in human MIA PaCa-2 cells habouring p53 mutant/R248W assessed as decrease in cell growth at 10 uM measured after 48 hrs by Crystal violet staining based analysis; format: functional; method in brief: as §5
[17] = biological target: Glyceraldehyde-3-phosphate dehydrogenase (Homo sapiens) (UniProt P04406); assay: Covalent inhibition of human recombinant his tagged GAPDH expressed in Escherichia coli at 10 uM measured after 30 mins by spectrophotometric analysis relative to control; method in brief: as §1
PANC-1 [18] = assay: Antiproliferative activity against human PANC-1 cells assessed as reduction in cell growth at 1 to 100 uM incubated for 48 hrs by crystal violet staining based analysis; format: functional; conditions: dose 1-100 µM; method in brief: as §2
[19] = biological target: Glyceraldehyde-3-phosphate dehydrogenase (Homo sapiens) (UniProt P04406); assay: Binding affinity to human recombinant his tagged GAPDH expressed in Escherichia coli assessed as absolute rate constant at 2 mM at pH 7 in presence of beta mercaptoethanol measured for 1 hr by HPLC method
[20] = Antiproliferative activity in human PaCa-3 cells measured after 48 hrs by Crystal violet staining based analysis; format: functional, cell-based; conditions: Paca3, 48 h; method in brief: as §3
PaCa-44 [21] = assay: Antiproliferative activity in human PaCa-44 cells habouring p53 mutant/C176S assessed as decrease in cell growth at 10 uM measured after 48 hrs by Crystal violet staining based analysis; format: functional; method in brief: as §5
MIA PaCa-2 [22] = assay: Antiproliferative activity in human MIA PaCa-2 cells measured after 48 hrs by Crystal violet staining based analysis; format: functional, cell-based; conditions: MIA PaCa-2, 48 h; method in brief: as §3
[23] = biological target: Glyceraldehyde-3-phosphate dehydrogenase (Homo sapiens) (UniProt P04406); assay: Binding affinity to human recombinant his tagged GAPDH expressed in Escherichia coli assessed as time constant at 200 uM measured after 1 min by spectrophotometric analysis; method in brief: as §4
[24] = biological target: Glyceraldehyde-3-phosphate dehydrogenase (Homo sapiens) (UniProt P04406); assay: Binding affinity to human recombinant his tagged GAPDH expressed in Escherichia coli assessed elimination of racker band at measured after 30 hrs by spectrophotometric analysis; method in brief: as §4
[25] = biological target: Glyceraldehyde-3-phosphate dehydrogenase (Homo sapiens) (UniProt P04406); assay: Binding affinity to human recombinant his tagged GAPDH expressed in Escherichia coli assessed as time constant at 200 uM measured after 30 hrs by spectrophotometric analysis; method in brief: as §4
PaCa-44 [26] = assay: Antiproliferative activity against human PaCa-44 cells assessed as reduction in cell growth at 100 uM incubated for 48 hrs by crystal violet staining based analysis; format: functional; method in brief: as §2

Sequence of Glyceraldehyde-3-phosphate dehydrogenase (Homo sapiens) (P04406 2-335 limits assumed): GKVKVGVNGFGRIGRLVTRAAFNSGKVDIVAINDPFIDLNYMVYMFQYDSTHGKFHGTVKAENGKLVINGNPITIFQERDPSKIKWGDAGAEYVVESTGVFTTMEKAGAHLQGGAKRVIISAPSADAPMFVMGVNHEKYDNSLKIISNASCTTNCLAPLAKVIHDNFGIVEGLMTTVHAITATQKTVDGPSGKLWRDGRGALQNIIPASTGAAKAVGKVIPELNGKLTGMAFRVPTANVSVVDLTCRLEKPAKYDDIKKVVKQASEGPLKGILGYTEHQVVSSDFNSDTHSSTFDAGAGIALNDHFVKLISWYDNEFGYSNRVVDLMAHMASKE

For `O=S(=O)(O)c1ccc(C2CC(Br)=NO2)cc1` (centres undefined), which inhibition [1] is on record?
Its inhibition is 20%.

For `Oc1ccc(C2CC(Br)=NO2)cc1` (centres undefined), which inhibition [1] is on record?
Its inhibition is 40%.

Which inhibition [2] does the source give for `BrC1=NOC(c2ccc(-c3nnn[nH]3)cc2)C1` (centres undefined) here?
Its inhibition is “inactive”.

For `BrC1=NOC(c2cccs2)C1` (centres undefined), which inhibition [2] is on record?
Its inhibition is “inactive”.

For `BrC1=NOC2(CCCc3ccccc32)C1` (centres undefined), which Activity (PaCa-3) is on record?
Its Activity is “Active”.

What about the inhibition [3] of the same compound?
The inhibition was 100%.

And the Activity (MIA PaCa-2 [4])?
The Activity was “Active”.

What about the Activity (PaCa-44 [5]) of the same compound?
Its Activity is “Active”.

And the IC50 [6]?
The IC50 was 16.2 µM.

And the inhibition [7]?
Its inhibition is “Active”.

And the inhibition [8]?
The inhibition was 100%.

What about the Activity (PANC-1 [9]) of the same compound?
Its Activity is “Active”.

What about the inhibition [1] of the same compound?
Its inhibition is 40%.

And the inhibition [10]?
The inhibition was 100%.

What about the K [11] of the same compound?
The K was 5.25 10^-6/s.

And the IC50 (PANC-1 [12])?
Its IC50 is 21.7 µM.

And the Activity (Fibroblast)?
The Activity was 20%.

What about the inhibition [13] of the same compound?
The inhibition was 100%.

What about the Activity [14] of the same compound?
Its Activity is 42%.

What about the inhibition [15] of the same compound?
The inhibition was 100%.

And the Activity (MIA PaCa-2 [16])?
Its Activity is “Active”.

What about the inhibition [17] of the same compound?
The inhibition was 100%.

And the Activity (PANC-1 [18])?
The Activity was “Active”.

What about the K [19] of the same compound?
The K was 8.75 10^-6/M/s.

And the IC50 [20]?
The IC50 was 4.69 µM.

And the Activity (PaCa-44 [21])?
The Activity was “Active”.

And the IC50 (MIA PaCa-2 [22])?
Its IC50 is 15.2 µM.

And the K [23]?
Its K is 0.2 min.

For `O=C(O)c1ccc(C2CC(Br)=NO2)cc1` (centres undefined), which inhibition [1] is on record?
The inhibition was 40%.

What about the K [11] of the same compound?
Its K is 1.11 10^-6/s.

And the K [19]?
Its K is 1.84 10^-6/M/s.

For `NS(=O)(=O)c1ccc(C2CC(Br)=NO2)cc1` (centres undefined), which inhibition [2] is on record?
Its inhibition is “inactive”.

What does the source list for `BrC1=NOC(c2ccccc2)C1` (centres undefined)?
inhibition [24]: inactive; inhibition [1]: 40%; K [11]: 6.62 10^-5/s; K [19]: 1.1 10^-4/M/s; K [25]: 908 min

With `O=C(O)c1ccccc1C1CC(Br)=NO1` (centres undefined) as the compound, how does the inhibition [2] read?
Its inhibition is “inactive”.

With `O=C(O)c1cccc(C2CC(Br)=NO2)c1` (centres undefined) as the compound, how does the inhibition [1] read?
The inhibition was 20%.

Which results are given for `O=C(O)c1ccc2c(c1)CCCC21CC(Br)=NO1` (centres undefined)?
inhibition [3]: 40%; inhibition [8]: 100%; inhibition [1]: 40%; inhibition [10]: 30%; K [11]: < 1 10^-8/s; K [19]: < 1 10^-8/M/s; Activity (PaCa-44 [26]): Active

Which K [23] does the source give for `CC(C)[C@H]1CC[C@@]2(CO2)[C@H]2C(=O)OCC(C(=O)O)=C[C@H]12` here?
The K was 0.701 min.

For `C=CC(=O)N1CCC[C@@H](n2nc(-c3ccc(Oc4ccccc4)cc3)c3c(N)ncnc32)C1`, which K [19] is on record?
The K was 10.4 10^-4/M/s.

Which inhibition [1] does the source give for `O=C(O)c1ccc(C2CC(Br)=NO2)s1` (centres undefined) here?
Its inhibition is 20%.
